Measurements from paper PMC7471432 (Acta Pharmacologica Sinica, 2020).
Read-outs that look alike come from different tables or passages of the source.

How the values were obtained:
[1] = tested on: 6-Hz-induced seizure model mice; assay: 6-Hz corneal kindling epilepsy test; assay type: in vivo, mouse; conditions: 100 mg/kg; GM oral 60 min prior to stimulation; 32 mA
[2] = tested on: cultured mouse hippocampal neurons; assay type: cell-based
Summary of the method: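 Hippocampi from E18 C57BL/6 mouse embryos were digested with 3 mg/mL proteinase for 8 min at 32 °C, triturated, and plated on poly-D-lysine coverslips. Cells were switched to serum-free Neurobasal-A/B-27 after 6 h and recorded after 12 days. Whole-cell current-clamp used a KCl/EGTA pipette (pH 7.2) and perfused NaCl/HEPES bath (pH 7.4), at room temperature.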

[3] = tested on: NaV currents; assay: NaV currents, whole-cell voltage-clamp, acutely isolated rat hippocampal neurons; assay type: cell-based
[4] = tested on: CaV currents; assay: Total CaV currents, whole-cell voltage-clamp, rat hippocampal neurons; assay type: cell-based; conditions: read-out: IC50 on total CaV currents; holding −90 mV, test pulse 0 mV, n = 6
Summary of the method: (§1)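 Rat hippocampal neurons were recorded in whole-cell voltage-clamp with a CsCl/TEA/5 mM MgATP internal (pH 7.2) and a bath containing 5 mM CaCl2 and 20 mM TEA-Cl (pH 7.4). Currents were evoked by steps from −90 mV to 0 mV at room temperature. Activation and inactivation curves were fitted with Boltzmann equations, and IC50 with a 3-parameter Hill equation.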

[5] = tested on: HVA calcium currents; assay: High-voltage-activated; assay type: cell-based, rat; conditions: 10 µmol/L GM
Summary of the method: as §1

[6] = tested on: LVA calcium currents; assay: Low-voltage-activated; assay type: cell-based, rat; conditions: 10 µmol/L GM
Summary of the method: as §1

[7] = tested on: delayed rectifier potassium current (IK); assay: Delayed rectifier potassium current; assay type: cell-based, rat; conditions: read-out: IC50 on IK; n = 5
Summary of the method: (§2)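 Rat hippocampal neurons were recorded in whole-cell voltage-clamp with a KCl/EGTA internal and a NaCl/KCl bath. Cells were held at −50 mV, prepulsed to −110 mV for 500 ms, then stepped from −110 to 40 mV. For IK, a 50 ms step to −50 mV removed IA, and amplitude was read at 300 ms. IA was read as peak. IC50 came from a 3-parameter Hill fit.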

[8] = tested on: transient outward potassium current (IA); assay: Transient outward potassium current; assay type: cell-based, rat; conditions: read-out: IC50 on IA; n = 5
Summary of the method: as §2

[9] = target: T1, human Kir2.1 channels (Homo sapiens, UniProt P63252); assay: Kir2.1 currents in HEK-293 cells stably expressing hKir2.1; assay type: cell-based
T1 sequence (P63252 1-427): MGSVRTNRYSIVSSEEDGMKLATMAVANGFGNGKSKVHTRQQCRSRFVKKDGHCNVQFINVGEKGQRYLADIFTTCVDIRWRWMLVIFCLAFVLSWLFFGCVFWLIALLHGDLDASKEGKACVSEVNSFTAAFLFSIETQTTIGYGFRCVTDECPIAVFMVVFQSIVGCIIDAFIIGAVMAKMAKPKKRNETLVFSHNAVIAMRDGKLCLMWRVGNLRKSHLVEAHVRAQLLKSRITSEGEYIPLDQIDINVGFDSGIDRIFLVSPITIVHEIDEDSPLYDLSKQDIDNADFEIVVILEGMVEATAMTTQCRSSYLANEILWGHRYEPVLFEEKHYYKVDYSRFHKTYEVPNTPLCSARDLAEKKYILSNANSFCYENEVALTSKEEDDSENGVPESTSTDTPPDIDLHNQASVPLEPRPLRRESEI
Summary of the method: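 HEK-293 cells stably expressing human Kir2.1 were held at −70 mV and given a 500 ms test pulse to −140 mV. The internal was 140 mM KCl with EGTA (pH 7.2) and the bath was NaCl/KCl (pH 7.4), at room temperature. Inhibition ratios are means ± SEM, compared with paired t test against control.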

[10] = tested on: nACh receptors; assay: Acetylcholine-evoked currents, cultured rat hippocampal neurons; assay type: cell-based; conditions: 30 μmol/L GM
Summary of the method: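 Cultured rat hippocampal neurons were held at −60 mV in whole-cell mode, and acetylcholine-evoked currents were recorded at room temperature with and without test compound. Concentration–response data (IDrug/IControl) were fitted to a 3-parameter Hill equation to obtain IC50. Data are means ± SEM.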

[11] = tested on: GABA receptors; assay: GABA-induced currents, rat hippocampal neurons; assay type: cell-based; conditions: n = 4
Summary of the method: (§3)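 Whole-cell recordings were made at room temperature from rat hippocampal neurons held at −60 mV. Currents were activated by applying the corresponding ligand under continuous bath perfusion. Signals were filtered at 2 kHz and digitized at 10 kHz. Data are means ± SEM, tested by paired two-tailed t test against control.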

[12] = tested on: NMDA receptors; assay: NMDA-induced currents, rat hippocampal neurons; assay type: cell-based; conditions: n = 4
Summary of the method: as §3

[13] = tested on: AMPA receptors; assay: AMPA-induced currents, rat hippocampal neurons; assay type: cell-based; conditions: n = 4
Summary of the method: as §3

[14] = tested on: KA receptors; assay: KA-induced currents, rat hippocampal neurons; assay type: cell-based; conditions: n = 4
Summary of the method: as §3

[15] = tested on: MES-induced seizure model mice; assay: MES-induced seizure assay; assay type: in vivo, mouse; conditions: oral
[16] = tested on: isolated rat aorta strips; conditions: 10 µmol/L GM; cited from earlier work

CC[C@@H](C(N)=O)N1CCCC1=O [LEV, Levetiracetam, reference compound]
Protection rate (%) [1]: 100%

Geissoschizine methyl ether [GM]
resting membrane potential after GM perfusion [2]: did not change
inhibition ratio of firing frequency ([2]; 1 μmol/L GM, n = 6): 45.3% ± 3.7%
inhibition ratio of firing frequency ([2]; 3 μmol/L GM, n = 6): 49.6% ± 5.1%
reduction of action potential amplitude ([2]; 3 μmol/L GM, n = 6): 9.5% ± 1.8%
inhibition ratio of firing frequency ([2]; 10 μmol/L GM, n = 6): 82.3% ± 1.1%
reduction of action potential amplitude ([2]; 10 μmol/L GM, n = 6): 20.9% ± 3.2%
half-width of the action potential ([2]; 10 μmol/L GM, control 2.0 ± 0.2 ms, n = 6): 2.7 ± 0.4 ms
inhibition ratio of firing frequency ([2]; 30 μmol/L GM, n = 6): 97.8% ± 0.5%
reduction of action potential amplitude ([2]; 30 μmol/L GM, n = 6): 100.0%
half-activation voltage of NaV currents ([3]; 10 µmol/L GM, control −45.1 ± 1.0 mV): −42.7 ± 0.8 mV
V1/2 of steady-state inactivation of NaV currents ([3]; 10 µmol/L GM, control −54.4 ± 0.5 mV): −61.4 ± 0.6 mV
IC50 ([3]; read-out: IC50 on NaV currents, holding −90 mV, test pulse −20 mV, n = 7): 10.2 µM
IC50 [4]: 13.3 µM
change of activation curve of HVA currents [5]: did not exhibit a remarkable change
reduction of HVA currents ([5]; elicited at 0 mV, n = 7): 28.5% ± 10.9%
shift in inactivation curve of HVA currents ([5]; n = 9): No significant shift
change of activation curve of LVA currents [6]: did not exhibit a remarkable change
reduction of LVA currents ([6]; elicited at 0 mV, n = 7): 48.4% ± 6.9%
effect on LVA current inactivation ([6]; n = 5): lack of an effect
IC50 [7]: 1.6 µM
IC50 [8]: 50 µM
inhibition ratio of Kir2.1 currents ([9]; 10 µmol/L GM, n = 5): 1.3% ± 2.2%
inhibition ratio of Kir2.1 currents ([9]; 30 µmol/L GM, n = 7): 3.8% ± 1.5%
inhibition ratio of Kir2.1 currents ([9]; 100 µmol/L GM, n = 10): 13.9% ± 2.2%
inhibition of acetylcholine-evoked currents [10]: completely inhibited
change of GABA receptor-mediated currents ([11]; 30 µmol/L GM): No remarkable changes
modulation of GABA receptor-mediated currents ([11]; 100 µmol/L GM): very weak
change of NMDA (glutamate) receptor-mediated currents ([12]; 30 µmol/L GM): No remarkable changes
modulation of NMDA (glutamate) receptor-mediated currents ([12]; 100 µmol/L GM): very weak
change of AMPA (glutamate) receptor-mediated currents ([13]; 30 µmol/L GM): No remarkable changes
modulation of AMPA (glutamate) receptor-mediated currents ([13]; 100 µmol/L GM): very weak
change of KA (glutamate) receptor-mediated currents ([14]; 30 µmol/L GM): No remarkable changes
modulation of KA (glutamate) receptor-mediated currents ([14]; 100 µmol/L GM): very weak
ED50 for protection against MES [15]: 78.9 (60.3–103.3) mg/kg
Protection rate (%) [1]: 70%
effect on Bay K8644- or Ca2+-induced contractions [16]: able to relax
